Key:
[1] = tested on: PDGFR-β NHE G-quadruplexes; conditions: cited from earlier work
[2] = tested on: NO-NHE luciferase construct; experiment: Luciferase reporter assay, NO-NHE construct; type: cell-based, human; conditions: HEK 293, 100 μM, 24 h
SK-N-SH = experiment: MTS cytotoxicity assay in SK-N-SH; type: cell-based; conditions: read-out: IC50 concentration in SK-N-SH
[3] = tested on: R1 mutant PDGFR-β i-motif; experiment: CD spectral and thermal-melt analysis with R1 mutant i-motif; type: binding, human
How it was run: (§1)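 Oligo at 5 μM final in 10 mM sodium cacodylate, pH 6.5. Heated to 95 °C for 5 min, slowly cooled to room temperature, then given molar equivalents of compound or DMSO for 30 min. CD spectra 230–350 nm at room temperature, triplicate scans averaged and baseline-corrected. Melts followed at 286 nm, 20–95 °C at 1 °C/min. Tm by nonlinear regression.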

[4] = tested on: PDGFR-β Py41 WT i-motif FRET probe; experiment: i-motif FRET assay, WT probe; type: binding, human; conditions: probe 20 nM, compound 200 nM, 30 min
[5] = tested on: PDGFR-β promoter WT-NHE luciferase construct; experiment: Luciferase reporter assay, WT-NHE construct; type: cell-based, human; conditions: 24 h
[6] = tested on: PDGFR-β Py41 R1 mutant i-motif FRET probe; experiment: i-motif FRET assay, R1 mutant probe; type: binding, human
HEK293 = experiment: MTS cytotoxicity assay in HEK293; type: cell-based, human; conditions: read-out: IC50 in HEK 293
PDGFR-β transcript = experiment: qRT-PCR of PDGFR-β transcript in SK-N-SH; type: cell-based; conditions: 24 h, relative to DMSO control
[7] = tested on: PDGFR-β NHE WT 41-mer (FL Pu41); type: binding, human; conditions: CD spectral and thermal melt analysis
How it was run: (§2)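 Oligo at 5 μM final in 50 mM Tris-HCl with 50 mM K+, pH 7.4. Heated to 95 °C for 5 min, slowly cooled, then incubated 30 min with molar equivalents of compound or DMSO. CD 230–330 nm at room temperature, triplicate scans averaged and baseline-corrected. Melt at 262 nm from 20 to 95 °C at 1 °C/min. Tm by nonlinear regression, ±1 °C.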

WT PDGFR-β i-motif = experiment: CD spectral and thermal-melt analysis with WT i-motif; type: binding, human; conditions: increasing concentrations of compound
How it was run: as §1

[8] = tested on: PDGFR-β promoter R1 mutant NHE luciferase construct; experiment: Luciferase reporter assay, R1 NHE construct; type: cell-based, human; conditions: HEK 293, 100 μM, 24 h
[9] = tested on: BCL2 i-motif / BCL2 transcription; conditions: cited from earlier work
[10] = tested on: PDGFR-β 3′-end G-quadruplex; experiment: CD spectral and thermal-melt analysis with constituent PDGFR-β G-quadruplexes; type: binding, human
How it was run: as §2

## Cc1oc2nc1-c1nc(co1)-c1nc(co1)-c1nc(co1)-c1nc(co1)-c1nc(co1)C1=NC(CS1)c1nc-2c(C)o1 (stereo not shown) [telomestatin]
[1]
  G-quadruplex binding selectivity in PDGFR-β NHE: appeared to bind selectively to the 3′-end G-quadruplex
  effect on PDGFR-β: produced a decrease in PDGFR-β

## CN1CCc2ccccc2C1Cc1ccccc1NC(=O)c1sc2ccccc2c1Cl (stereo not shown) [NSC309874]
[2]
  effect on luciferase activity, NO-NHE construct: does not inhibit transcription
SK-N-SH
  IC50: 100 µM
[3]; CD thermal melt
  effect on Tm of R1 mutant i-motif: small increase in Tm
[3]; increasing concentrations of compound
  effect on CD of R1 mutant i-motif: little change in the CD
[4]
  increase in FRET signal, WT probe: 170%
[5]; HEK 293, 100 μM
  downregulation of luciferase activity, WT-NHE construct: approximately 45%
[6]; FRET (pH 6.6) high-throughput screening
  increase in FRET of the R1 mutant: more than 2 fold
[6]; probe 20 nM, compound 200 nM, 30 min
  increase in FRET signal, R1 mutant probe: 218%
HEK293
  IC50: > 100 µM
PDGFR-β transcript; 0.5 IC50 (50 μM)
  reduction of PDGFR-β expression: approximately 25%
PDGFR-β transcript; IC50 (100 μM)
  reduction of PDGFR-β expression: ~50%
[7]
  interaction with PDGFR-β G-quadruplex-forming sequence: negligible interaction
WT PDGFR-β i-motif
  shift in λMAX of CD spectrum of WT i-motif: from 286 to 279
[8]
  downregulation of luciferase activity, R1 NHE construct: ~50%

## COc1ccc2c(c1)CN([C@@H](C)[C@H]1CC[C@H]3[C@@H]4CC[C@H]5C[C@@H](O)CC[C@]5(C)[C@H]4CC[C@]13C)CO2 [IMC76]
[9]
  effect on BCL2 transcription: decreasing BCL2 transcription

## Cc1c2ccncc2c(C)c2c1[nH]c1ccc(OCCN(C)C)cc12 [NSC338258]
[10]; 1 mol equiv of compound
  increase in thermal stability of 3′-end G-quadruplex: 4 °C
[10]; 2 mol equiv of compound
  increase in thermal stability of 3′-end G-quadruplex: 9 °C
[5]; IC50 and 50% IC50 concentrations
  selectivity of luciferase inhibition WT-NHE versus NO-NHE: moderate degree of selectivity
[1]
  binding to PDGFR-β NHE compared with MYC promoter G-quadruplex: binds almost as well to the PDGFR-β NHE as to the MYC promoter G-quadruplex

## CC(C)CCC[C@@H](C)[C@H]1CC[C@H]2[C@@H]3CC[C@H]4C[C@H](NC(=O)C[N+]5(C)CCCCC5)CC[C@]4(C)[C@H]3CC[C@]12C.[I-] [IMC48]
[9]
  effect on BCL2 transcription: increased BCL2 transcription

From article PMC5977998 (Journal of the American Chemical Society, 2017)
